In ChEMBL document CHEMBL4190216, “Asymmetric 1,5-diarylpenta-1,4-dien-3-ones: Antiproliferative activity in prostate epithelial cell models and pharmacokinetic studies” (Eur J Med Chem, 2017):

What was measured:
PC-3 [1] = assay: Antiproliferative activity against human PC3 cells assessed as decrease in cell viability after 3 days by WST assay; format: functional, cell-based; details: PC-3, 72 h
Outline: (§1)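 Cells were seeded at 3,200 per well. PC-3 and LNCaP were grown in RPMI-1640 and DU-145 in EMEM, each with 10% FBS and 1% penicillin/streptomycin, at 37 °C and 5% CO2. Cells were exposed for 3 days to at least five concentrations, with DMSO as vehicle control. WST-1 reagent was then added for 3 h at 37 °C and absorbance read at 430 nm. IC50 came from linear inhibition, averaged over triplicates.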

DU-145 [2] = assay: Antiproliferative activity against human DU145 cells assessed as decrease in cell viability after 3 days by WST assay; format: functional, cell-based; details: DU-145, 72 h; outline: as §1
LNCaP [3] = assay: Antiproliferative activity against human LNCAP cells assessed as decrease in cell viability after 3 days by WST assay; format: functional, cell-based; details: 72 h; outline: as §1
PC-3 [4] = assay: Potency index, ratio of curcumin IC50 to test compound IC50 for human PC3 cells; format: functional
DU-145 [5] = assay: Potency index, ratio of curcumin IC50 to test compound IC50 for human DU145 cells; format: functional
LNCaP [6] = assay: Potency index, ratio of curcumin IC50 to test compound IC50 for human LNCAP cells; format: functional
PWR-1E [7] = assay: Antiproliferative activity against human PWR-1E cells expressing androgen receptor and PSA assessed as decrease in cell viability after 3 days by WST assay; format: functional, cell-based; details: 72 h
Outline: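 Non-malignant prostate epithelial PWR-1E (adenovirus 12/SV40-immortalized) was seeded at 5,000 per well. Cells were exposed for 3 days at 37 °C in a CO2 incubator to at least five concentrations, with DMSO as vehicle control. WST-1 reagent was then added for 3 h at 37 °C and absorbance read at 430 nm. IC50 came from linear inhibition, as the mean of triplicate determinations.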

PWR-1E [8] = assay: Potency index, ratio of curcumin IC50 to test compound IC50 for human PWR-1E cells expressing androgen receptor and PSA; format: functional

| SMILES | IC50 (PC-3 [1]) [nM] | IC50 (DU-145 [2]) [nM] | IC50 (LNCaP [3]) [nM] | Ratio IC50 (PC-3 [4]) | Ratio IC50 (DU-145 [5]) | Ratio IC50 (LNCaP [6]) | IC50 (PWR-1E [7]) [nM] | Ratio IC50 (PWR-1E [8]) |
| --- | --- | --- | --- | --- | --- | --- | --- | --- |
| Cc1nc(C(F)(F)F)c(/C=C/C(=O)/C=C/c2nc3ccccc3n2C)s1 | 480 | 780 | 340 | 53 | 34 | 40 | – | – |
| Cc1cccc(/C=C/C(=O)/C=C/c2ccccn2)n1 | 540 | 630 | 300 | 47 | 42 | 45 | – | – |
| CCn1c(/C=C/C(=O)/C=C/c2ccccn2)nc2ccccc21 | 230 | 460 | 120 | 111 | 57 | 113 | 40 | 221 |
| Cc1cc(/C=C/C(=O)/C=C/c2ccccn2)no1 | 450 | 700 | 310 | 57 | 38 | 44 | – | – |
| CC(C)Cn1ccnc1/C=C/C(=O)/C=C/c1nc2ccccc2n1CC(C)C | 200 | 370 | 560 | 127 | 71 | 24 | – | – |
| CCCn1c(/C=C/C(=O)/C=C/c2sc(C)nc2C(F)(F)F)nc2ccccc21 | 550 | 840 | 460 | 46 | 31 | 30 | – | – |
| CCCCn1ccnc1/C=C/C(=O)/C=C/c1nc2ccccc2n1CCCC | 190 | 310 | 400 | 134 | 85 | 34 | – | – |
| CC(C)n1ccnc1/C=C/C(=O)/C=C/c1cnc(N2CCCCC2)s1 | 3400 | 2550 | 2170 | 8 | 10 | 6 | – | – |
| Cn1c(/C=C/C(=O)/C=C/c2ccccn2)nc2ccccc21 | 560 | 680 | 180 | 45 | 39 | 76 | – | – |
| Cn1cc(Br)c(/C=C/C(=O)/C=C/c2ccccn2)n1 | 310 | 500 | 220 | 82 | 53 | 62 | 100 | 89 |
| COc1cc(/C=C/C(=O)/C=C/c2ccccn2)cc(OC)c1OC | 840 | 830 | 400 | 30 | 32 | 34 | – | – |
| CC(C)n1ccnc1/C=C/C(=O)/C=C/c1nc2ccccc2n1C(C)C | 180 | 130 | 260 | 141 | 138 | 52 | 30 | 293 |
| CC(C)CCn1ccnc1/C=C/C(=O)/C=C/c1nc2ccccc2n1CCC(C)C | 210 | 770 | 930 | 121 | 34 | 41 | – | – |
| COc1ccc(/C=C/C(=O)/C=C/c2ccccn2)cc1OC | 1700 | 2050 | 1760 | 15 | 13 | 8 | – | – |
| Cc1nc(C(F)(F)F)c(/C=C/C(=O)/C=C/c2nc3ccccc3n2C(C)C)s1 | 340 | 570 | 300 | 75 | 46 | 45 | 50 | 177 |
| O=C(/C=C/c1ccccn1)/C=C/c1nccs1 | 550 | 1130 | 450 | 46 | 23 | 30 | – | – |
| COc1cc(/C=C/C(=O)CC(=O)/C=C/c2ccc(O)c(OC)c2)ccc1O [CURCUMIN] | – | – | – | – | – | – | 8850 | – |

More lines, main results first:

| IC50 (PC-3 [1]) [nM] | IC50 (DU-145 [2]) [nM] | IC50 (LNCaP [3]) [nM] | SMILES | Ratio IC50 (PC-3 [4]) | Ratio IC50 (DU-145 [5]) | Ratio IC50 (LNCaP [6]) | IC50 (PWR-1E [7]) [nM] | Ratio IC50 (PWR-1E [8]) |
| --- | --- | --- | --- | --- | --- | --- | --- | --- |
| 720 | 670 | 660 | CCC(C)n1ccnc1/C=C/C(=O)/C=C/c1cc(OC)c(OC)c(OC)c1 (stereo not given) | 35 | 39 | 21 | – | – |
| 1330 | 850 | 910 | CCC(C)n1ccnc1/C=C/C(=O)/C=C/c1ccc(OC)c(OC)c1 (stereo not given) | 19 | 31 | 15 | – | – |
| 6860 | 3680 | 4050 | CC(C)n1ccnc1/C=C/C(=O)/C=C/c1cnc(N2CCCC2)s1 | 4 | 7 | 3 | – | – |
| 800 | 660 | 540 | Cc1nc(-c2ccncc2)sc1/C=C/C(=O)/C=C/c1nccn1C(C)C | 32 | 40 | 25 | – | – |
| 140 | 280 | 370 | CCCC(C)n1ccnc1/C=C/C(=O)/C=C/c1nc2ccccc2n1C(C)CCC (stereo not given) | 182 | 94 | 37 | 40 | 221 |
| 390 | 420 | 170 | CCC(C)n1ccnc1/C=C/C(=O)/C=C/c1nccs1 (stereo not given) | 64 | 62 | 80 | 140 | 63 |
| 370 | 750 | 240 | CCC(C)n1ccnc1/C=C/C(=O)/C=C/c1conc1C (stereo not given) | 69 | 35 | 57 | – | – |
| 300 | 340 | 240 | CCC(C)n1ccnc1/C=C/C(=O)/C=C/c1ccccn1 (stereo not given) | 85 | 77 | 57 | 170 | 52 |
| 330 | 280 | 310 | CCC(C)n1ccnc1/C=C/C(=O)/C=C/c1nn(C)cc1Br (stereo not given) | 76 | 94 | 44 | 140 | 63 |
| 310 | 530 | 240 | CCC(C)n1ccnc1/C=C/C(=O)/C=C/c1cc(C)on1 (stereo not given) | 82 | 50 | 57 | 110 | 81 |
| 260 | 290 | 260 | CCC(C)n1ccnc1/C=C/C(=O)/C=C/c1cccc(C)n1 (stereo not given) | 98 | 90 | 52 | 130 | 68 |
| 2270 | 1320 | 1410 | CC(C)n1ccnc1/C=C/C(=O)/C=C/c1cnc(N2CCOCC2)s1 | 11 | 20 | 10 | – | – |
| 240 | 350 | 330 | CCC(C)n1ccnc1/C=C/C(=O)/C=C/c1nc2ccccc2n1C(C)CC (stereo not given) | 106 | 75 | 41 | – | – |
